In data set [1] the target is T1, Tyrosine-protein phosphatase non-receptor type 5 (Homo sapiens, UniProt P54829).
T1 sequence (P54829 whole entry): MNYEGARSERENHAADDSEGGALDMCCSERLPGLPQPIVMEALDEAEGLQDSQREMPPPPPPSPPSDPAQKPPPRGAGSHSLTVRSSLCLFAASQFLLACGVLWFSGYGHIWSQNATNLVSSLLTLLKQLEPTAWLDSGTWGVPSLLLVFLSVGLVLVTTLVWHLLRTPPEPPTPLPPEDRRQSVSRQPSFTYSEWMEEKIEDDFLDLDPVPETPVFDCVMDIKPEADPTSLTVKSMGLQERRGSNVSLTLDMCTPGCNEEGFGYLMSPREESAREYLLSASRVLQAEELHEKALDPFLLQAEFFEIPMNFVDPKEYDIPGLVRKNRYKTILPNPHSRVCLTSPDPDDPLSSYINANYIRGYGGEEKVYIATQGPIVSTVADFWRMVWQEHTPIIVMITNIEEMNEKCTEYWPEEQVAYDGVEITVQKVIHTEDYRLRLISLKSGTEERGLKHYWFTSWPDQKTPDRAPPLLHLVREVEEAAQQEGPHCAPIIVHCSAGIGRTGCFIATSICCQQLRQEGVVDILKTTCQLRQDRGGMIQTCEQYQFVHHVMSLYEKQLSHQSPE
The data set can be described thus: Inhibition of human STEP using pNPP as substrate after 5 mins by spectrophotometric plate reader analysis.

For data set [2], the species on record is Homo sapiens. Briefly: Selectivity ratio of Ki for human MKP5 to Ki for human STEP. An outline of the steps: (§1)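 STEP, CD45, LAR and TC-PTP used pNPP (500 μM) in imidazole/NaCl pH 7.0 with Triton X-100, read at 405 nm for 20 min. MKP5 used DiFMUP in Tris-HCl pH 8.0. The enzyme's own pNPP KM was used in analysis; ratio of the Ki values.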
For data set [3], the species on record is Homo sapiens. Briefly: Selectivity ratio of Ki for human TC-PTP to Ki for human STEP. Summed up: as §1
For data set [4], the species on record is Homo sapiens. The data set can be described thus: Selectivity ratio of Ki for human CD45 to Ki for human STEP. An outline of the steps: as §1
Data set [5] concerns the target T2, Receptor-type tyrosine-protein phosphatase C (Homo sapiens, UniProt P08575).
T2 sequence (P08575 whole entry): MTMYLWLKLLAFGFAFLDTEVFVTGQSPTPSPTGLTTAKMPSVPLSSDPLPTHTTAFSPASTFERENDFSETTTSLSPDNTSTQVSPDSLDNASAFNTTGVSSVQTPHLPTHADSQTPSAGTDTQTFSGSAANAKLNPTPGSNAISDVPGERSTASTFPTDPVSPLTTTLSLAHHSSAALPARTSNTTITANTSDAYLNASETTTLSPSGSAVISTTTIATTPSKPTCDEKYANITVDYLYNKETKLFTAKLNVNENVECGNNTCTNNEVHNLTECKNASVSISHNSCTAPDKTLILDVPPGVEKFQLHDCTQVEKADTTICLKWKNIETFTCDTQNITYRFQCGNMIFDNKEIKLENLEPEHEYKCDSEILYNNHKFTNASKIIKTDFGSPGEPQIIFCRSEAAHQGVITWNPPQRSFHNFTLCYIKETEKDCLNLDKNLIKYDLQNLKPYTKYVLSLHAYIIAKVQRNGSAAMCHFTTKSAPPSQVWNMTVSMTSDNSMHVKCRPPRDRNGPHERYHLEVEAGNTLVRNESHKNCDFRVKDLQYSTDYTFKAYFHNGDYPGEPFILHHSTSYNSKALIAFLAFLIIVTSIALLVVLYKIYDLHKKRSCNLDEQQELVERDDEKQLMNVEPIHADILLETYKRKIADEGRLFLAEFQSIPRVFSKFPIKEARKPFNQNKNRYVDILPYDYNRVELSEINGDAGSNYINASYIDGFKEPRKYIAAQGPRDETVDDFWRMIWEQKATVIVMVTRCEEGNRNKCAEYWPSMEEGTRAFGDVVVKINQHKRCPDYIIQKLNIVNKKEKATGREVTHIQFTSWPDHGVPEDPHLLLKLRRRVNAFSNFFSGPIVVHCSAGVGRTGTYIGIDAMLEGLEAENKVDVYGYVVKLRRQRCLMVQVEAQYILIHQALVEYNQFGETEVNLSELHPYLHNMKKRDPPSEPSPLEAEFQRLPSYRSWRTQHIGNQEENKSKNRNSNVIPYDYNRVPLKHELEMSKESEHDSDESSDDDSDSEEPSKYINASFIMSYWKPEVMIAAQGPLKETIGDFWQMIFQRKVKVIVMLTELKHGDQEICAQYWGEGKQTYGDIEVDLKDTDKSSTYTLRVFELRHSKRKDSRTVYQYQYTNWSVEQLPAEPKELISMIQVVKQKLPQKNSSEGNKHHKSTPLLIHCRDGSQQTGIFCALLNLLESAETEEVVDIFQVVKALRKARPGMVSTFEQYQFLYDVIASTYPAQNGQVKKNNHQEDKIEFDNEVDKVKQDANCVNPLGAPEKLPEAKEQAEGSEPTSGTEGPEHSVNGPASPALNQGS
Briefly: Inhibition of human CD45 using pNPP as substrate after 5 mins by spectrophotometric plate reader analysis. Summed up:
(§2)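 Enzyme preincubated 5 min at 27 °C with serially diluted inhibitor (from DMSO) in imidazole/NaCl buffer pH 7.0 with 0.01% Triton X-100 and 5 mM DTT. Started with pNPP (500 μM in assay) and read at 405 nm for 20 min. The pNPP KM was measured for each enzyme. Ki from nonlinear regression of substrate–velocity curves at several inhibitor levels; at least duplicate.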

Data set [6] addresses T3, Dual specificity protein phosphatase 10 (Homo sapiens, UniProt Q9Y6W6).
T3 sequence (Q9Y6W6 whole entry): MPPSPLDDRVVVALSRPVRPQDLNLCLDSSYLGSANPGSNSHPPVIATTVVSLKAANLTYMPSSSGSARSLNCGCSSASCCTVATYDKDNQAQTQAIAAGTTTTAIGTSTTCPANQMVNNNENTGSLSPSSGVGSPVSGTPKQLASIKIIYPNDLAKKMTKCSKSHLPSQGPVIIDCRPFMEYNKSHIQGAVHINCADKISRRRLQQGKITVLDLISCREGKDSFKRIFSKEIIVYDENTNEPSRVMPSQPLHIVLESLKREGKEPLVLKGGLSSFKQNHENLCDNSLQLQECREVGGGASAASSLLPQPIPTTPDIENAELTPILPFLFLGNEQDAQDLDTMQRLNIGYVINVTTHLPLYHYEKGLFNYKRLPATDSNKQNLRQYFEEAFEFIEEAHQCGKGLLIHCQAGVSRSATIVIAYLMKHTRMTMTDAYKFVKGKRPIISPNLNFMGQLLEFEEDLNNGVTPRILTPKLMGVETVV
Briefly: Inhibition of human MKP5 using DiFMUP as substrate after 5 mins by spectrophotometric plate reader analysis. Summed up:
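The […] substrate was DiFMUP. Buffer was Tris-HCl pH 8.0 with Triton X-100 and 5 mM DTT. Inhibitor was preincubated with enzyme for 5 min at 27 °C before adding substrate. Ki from nonlinear regression of initial-rate substrate–velocity data at several inhibitor concentrations; at least duplicate.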

The species entered for data set [7] is Homo sapiens. The data set can be described thus: Selectivity ratio of Ki for human LAR to Ki for human STEP. An outline of the steps:
as §1

In data set [8] the target is T4, Tyrosine-protein phosphatase non-receptor type 2 (Homo sapiens, UniProt P17706).
T4 sequence (P17706 whole entry): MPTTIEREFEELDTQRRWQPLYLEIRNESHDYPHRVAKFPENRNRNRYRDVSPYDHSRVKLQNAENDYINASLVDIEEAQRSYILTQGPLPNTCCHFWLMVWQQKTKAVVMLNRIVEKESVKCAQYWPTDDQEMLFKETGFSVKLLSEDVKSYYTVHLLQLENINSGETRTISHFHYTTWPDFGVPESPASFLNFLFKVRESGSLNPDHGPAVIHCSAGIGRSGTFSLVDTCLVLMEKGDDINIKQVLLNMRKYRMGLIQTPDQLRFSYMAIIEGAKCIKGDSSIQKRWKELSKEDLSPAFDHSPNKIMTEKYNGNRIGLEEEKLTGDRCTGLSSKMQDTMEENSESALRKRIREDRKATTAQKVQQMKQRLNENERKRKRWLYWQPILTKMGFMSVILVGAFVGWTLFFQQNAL
The data set can be described thus: Inhibition of human TC-PTP using pNPP as substrate after 5 mins by spectrophotometric plate reader analysis. Summed up:
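Selectivity assay using the STEP Ki protocol. Enzyme was preincubated 5 min at 27 °C with two- or three-fold inhibitor serial dilutions in DMSO, in imidazole/NaCl buffer at pH 7.0 with 0.01% Triton X-100 and 5 mM DTT. Reaction started with pNPP (500 μM in assay), read continuously at 405 nm for 20 min. Ki came from nonlinear regression of substrate-velocity curves, using this enzyme's pNPP KM; at least duplicate.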

In data set [9] the target is Receptor-type tyrosine-protein phosphatase F (Homo sapiens, UniProt P10586). The data set can be described thus: Inhibition of human LAR using pNPP as substrate after 5 mins by spectrophotometric plate reader analysis. Summed up: as §2
Chain of Receptor-type tyrosine-protein phosphatase F (P10586 whole entry): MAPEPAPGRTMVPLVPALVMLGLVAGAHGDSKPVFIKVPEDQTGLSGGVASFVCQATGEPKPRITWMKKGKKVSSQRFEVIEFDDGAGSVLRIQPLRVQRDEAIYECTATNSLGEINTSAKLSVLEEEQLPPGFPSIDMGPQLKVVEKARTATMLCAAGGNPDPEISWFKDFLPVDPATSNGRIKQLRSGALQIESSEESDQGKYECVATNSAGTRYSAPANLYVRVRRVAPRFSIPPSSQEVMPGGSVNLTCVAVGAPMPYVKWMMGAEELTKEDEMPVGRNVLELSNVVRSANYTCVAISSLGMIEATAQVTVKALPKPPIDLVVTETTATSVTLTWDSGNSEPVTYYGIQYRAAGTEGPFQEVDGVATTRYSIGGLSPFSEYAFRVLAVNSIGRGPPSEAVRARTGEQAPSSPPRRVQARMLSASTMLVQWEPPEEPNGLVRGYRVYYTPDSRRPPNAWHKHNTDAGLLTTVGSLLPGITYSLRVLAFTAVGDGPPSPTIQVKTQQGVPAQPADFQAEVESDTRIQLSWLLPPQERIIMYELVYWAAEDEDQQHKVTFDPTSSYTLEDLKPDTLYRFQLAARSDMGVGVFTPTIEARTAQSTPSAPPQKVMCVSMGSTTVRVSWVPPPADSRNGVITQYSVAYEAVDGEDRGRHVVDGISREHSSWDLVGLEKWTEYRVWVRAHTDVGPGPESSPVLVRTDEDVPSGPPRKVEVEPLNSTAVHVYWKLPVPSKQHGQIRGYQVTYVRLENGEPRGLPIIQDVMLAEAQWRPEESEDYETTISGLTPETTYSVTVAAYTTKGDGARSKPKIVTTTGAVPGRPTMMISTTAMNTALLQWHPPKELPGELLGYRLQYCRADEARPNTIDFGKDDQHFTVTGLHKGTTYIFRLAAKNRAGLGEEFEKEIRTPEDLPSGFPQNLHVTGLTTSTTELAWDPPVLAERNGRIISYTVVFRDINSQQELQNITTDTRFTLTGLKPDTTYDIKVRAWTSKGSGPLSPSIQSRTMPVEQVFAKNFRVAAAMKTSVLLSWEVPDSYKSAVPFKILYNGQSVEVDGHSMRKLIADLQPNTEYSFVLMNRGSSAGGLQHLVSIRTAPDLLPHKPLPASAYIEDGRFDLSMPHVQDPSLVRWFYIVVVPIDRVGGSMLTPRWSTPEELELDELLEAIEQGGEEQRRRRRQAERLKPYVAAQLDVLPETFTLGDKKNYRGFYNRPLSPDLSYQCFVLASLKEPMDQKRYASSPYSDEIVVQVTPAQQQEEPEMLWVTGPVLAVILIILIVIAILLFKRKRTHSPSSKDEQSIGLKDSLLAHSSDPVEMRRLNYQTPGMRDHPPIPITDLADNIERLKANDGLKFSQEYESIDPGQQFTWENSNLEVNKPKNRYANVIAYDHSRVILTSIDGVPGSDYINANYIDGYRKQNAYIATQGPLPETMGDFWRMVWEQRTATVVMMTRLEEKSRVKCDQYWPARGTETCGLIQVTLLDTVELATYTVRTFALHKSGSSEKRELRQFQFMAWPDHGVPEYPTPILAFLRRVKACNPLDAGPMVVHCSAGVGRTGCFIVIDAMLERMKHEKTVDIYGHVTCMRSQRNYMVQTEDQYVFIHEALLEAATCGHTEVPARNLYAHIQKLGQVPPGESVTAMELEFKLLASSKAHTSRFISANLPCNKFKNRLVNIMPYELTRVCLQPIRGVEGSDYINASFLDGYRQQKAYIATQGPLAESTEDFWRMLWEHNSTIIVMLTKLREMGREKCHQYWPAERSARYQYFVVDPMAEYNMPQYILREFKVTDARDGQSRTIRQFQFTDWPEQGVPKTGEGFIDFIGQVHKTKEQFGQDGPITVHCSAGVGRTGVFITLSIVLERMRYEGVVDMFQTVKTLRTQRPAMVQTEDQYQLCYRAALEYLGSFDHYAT
Substrate in data set [10]: O=P(O)(O)Oc1cccc(-c2ccccc2)c1
The data set can be described thus: (§3) Activity at human STEP measured for 20 mins by spectrophotometric plate reader analysis. An outline of the steps: (§4)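 Substrate KM by coupled assay: STEP 100 nM with MESG 400 μM, PNP 1 U/mL, 5 mM DTT in imidazole/NaCl buffer with Triton X-100, pH 7.0; preincubated 3 min at 27 °C, then started with substrate (about 0–3.00 mM in assay, from DMSO). Followed 20 min at 360 nm, 27 °C; KM from Michaelis–Menten fit of initial rates.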

Substrate in data set [11]: O=C(Oc1cccc(OP(=O)(O)O)c1)c1ccccc1
Described as §3. An outline of the steps: as §4

Substrate in data set [12]: COC(=O)[C@H](Cc1ccc(OP(=O)(O)O)cc1)NC(C)=O
The data set is described as §3. Summed up: as §4

Substrate in data set [13]: O=P(O)(O)Oc1ccccc1
The description is as §3. Summed up: as §4

Substrate in data set [14]: O=[N+]([O-])c1ccc(OP(=O)(O)O)cc1
Described as §3. An outline of the steps:
as §4

Substrate in data set [15]: CC(C)(C)CC(C)(C)c1ccc(OP(=O)(O)O)cc1
Described as §3. Summed up:
as §4

Substrate in data set [16]: O=P(O)(O)Oc1ccc(-c2ccccc2)cc1
The description is as §3. Summed up: as §4

Substrate in data set [17]: O=P(O)(O)Oc1cccc(Nc2ccccc2)c1
The description is as §3. Summed up:
as §4

Substrate in data set [18]: O=C(Cc1ccc(OP(=O)(O)O)cc1)Nc1ccccc1
Described as §3. An outline of the steps: as §4

Substrate in data set [19]: CC(Cc1ccccc1)c1ccc(OP(=O)(O)O)cc1
Described as §3. An outline of the steps:
as §4

`O=P(O)(O)[C@@H](O)c1ccc(-c2cccc([C@H](O)c3ccc(Cl)c(Cl)c3)c2)cc1`: the Ki in data set [1] amounted to 93 µM. In other words, the double-digit micromolar range.

Turning to `CS(=O)(=O)Nc1ccccc1-c1ccc(C(F)(F)P(=O)(O)O)cc1`, the affinity in [1] corresponds to a Ki of 673 µM.

For the molecule `O=P(O)(O)C(F)(F)c1cccc(-c2cccc(C3CCCCC3)c2O)c1`, the Ratio Ki in the data set listed under Homo sapiens [2] was 7.5; in the data set listed under Homo sapiens [3] it was 3.6; in the data set listed under Homo sapiens [4] it was above 25; in the data set filed under Homo sapiens [7], above 45. The Ki is 20 µM in [1]; above 500 µM in data set [5]; 150 µM in [6]; 71 µM in [8]; above 900 µM in data set [9].

In turn, `CS(=O)(=O)Nc1cccc(-c2ccc(C(F)(F)P(=O)(O)O)cc2)c1` displayed a Ki in data set [1] of 113 µM.

Regarding `O=P(O)(O)C(F)(F)c1cccc(-c2ccccc2)c1`, the affinity in [1], expressed as Ki, was 337 µM.

In the case of `O=P(O)(O)C(F)(F)c1ccc(-c2ccccc2)cc1`, the Ki in data set [1] is 120 µM.

In data set [1], `O=P(O)(O)[C@@H](O)c1ccc(-c2cccc([C@@H](O)c3ccc(Cl)c(Cl)c3)c2)cc1` had an inhibitory constant (Ki) of 88 µM.

`O=P(O)(O)C(F)(F)c1ccc(-c2cccc(Nc3ccccc3)c2)cc1` yielded a Ki in data set [1] of 112 µM.

B1: Tyrosine-protein phosphatase non-receptor type 5 (Homo sapiens), P54829 (protein)
chain: T1 sequence (P54829 whole entry)
For the molecule B1, the Michaelis-Menten constant (Km) in [10] is 277 µM; in data set [11], 327 µM; in data set [12], 378 µM; in data set [13], 2730 µM; in data set [14], 745 µM; in data set [15] it was 260 µM. Also, the Km in data set [16] is 169 µM; in data set [17] it was 650 µM; in data set [18] it was 133 µM; in data set [19], 128 µM.

The values above are taken from ChEMBL document CHEMBL2429849, “Substrate-based fragment identification for the development of selective, nonpeptidic inhibitors of striatal-enriched protein tyrosine phosphatase” (J Med Chem, 2013).
